Source: ChEMBL document CHEMBL1144157, “Synthesis of new 1-phenyl-3-{4-[(2E)-3-phenylprop-2-enoyl]phenyl}-thiourea and urea derivatives with anti-nociceptive activity” (2008)
Calls of active or inactive are those of the source.

Experiments:
Mus musculus [1] = test: Antinociceptive activity against formalin-induced paw pain in ip dosed Swiss mouse pretreated 30 mins before formalin challenge assessed after 15 to 30 mins; format: functional; details: for ED50: read-out: ID50 (the source's name)
Outline: (§1)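 Mice given compound (6–30 mg/kg, ip) or saline 30 min before intraplantar injection into the right hind paw of 20 µl 2.5% formalin (0.92% formaldehyde) in saline. Paw-licking time scored in a glass cylinder with a 45° mirror, 0–5 min (early phase) and 15–30 min (late phase). n = 6. ID50 as geometric mean with 95% confidence limits.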

Mus musculus [2] = test: Antinociceptive activity against formalin-induced paw pain in ip dosed Swiss mouse pretreated 30 mins before formalin challenge assessed after 0 to 5 mins; format: functional; details: for ED50: read-out: ID50 (the source's name); outline: as §1
Mus musculus [3] = test: Antinociceptive activity against acetic acid-induced abdominal constrictions in Swiss mouse assessed as maximal inhibition at 10 mg/kg, ip pretreated 30 mins before acetic acid challenge; format: functional; details: Abdomen, route intraperitoneal
Outline: (§2)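 Swiss mice (25–35 g), 10 ml/kg ip of compound (1–60 mg/kg) or 0.9% NaCl control, given 30 min before ip 0.6% acetic acid. Abdominal constrictions with hind-limb stretching counted cumulatively over 20 min, mice in separate glass funnels at 20–22 °C. Groups of six to eight. ID50 is the geometric mean with 95% confidence limits, found by graphical interpolation.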

Mus musculus [4] = test: Antinociceptive activity against acetic acid-induced abdominal constrictions in ip dosed Swiss mouse pretreated 30 mins before acetic acid challenge; format: functional; details: Abdomen; for ED50: read-out: ID50 (the source's name); outline: as §2
Mus musculus [5] = test: Antinociceptive activity against acetic acid-induced abdominal constrictions in po dosed Swiss mouse pretreated 30 mins before acetic acid challenge; format: functional; details: Abdomen, read-out: ID50 (the source's name)
Outline: (§3)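 Oral pretreatment (50–200 mg/kg) of Swiss mice before ip 0.6% acetic acid. Writhing (abdominal contractions plus hind-limb stretching) counted cumulatively for 20 min at 20–22 °C. Six animals per group, mean ± s.e.m. ID50 with 95% confidence limits obtained by graphical interpolation.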

Mus musculus [6] = test: Antinociceptive activity against capsaicin-induced paw pain in Swiss mouse assessed as maximal inhibition at 10 mg/kg, ip pretreated 30 mins before capsaicin challenge; format: functional, organism-based; set-up: dose 10 mg/kg
Mus musculus [7] = test: Antinociceptive activity against acetic acid-induced abdominal constrictions in Swiss mouse assessed as maximal inhibition at 50 mg/kg, po pretreated 30 mins before acetic acid challenge; format: functional; details: Abdomen; outline: as §3
Mus musculus [8] = test: Antinociceptive activity against glutamate-induced paw pain in Swiss mouse assessed as maximal inhibition at 30 mg/kg, ip pretreated 30 mins before glutamate challenge; format: functional; details: route intraperitoneal
Outline: (§4)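 Mice treated ip (6–30 mg/kg) 30 min before intraplantar injection into the right hind paw of 20 µl glutamate in PBS (30 µmol/paw). Time spent licking or biting the paw timed over 0–15 min in glass cylinders. n = 6. ID50 reported with 95% confidence limits.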

Mus musculus [9] = test: Antinociceptive activity against formalin-induced paw pain in Swiss mouse assessed as maximal inhibition at 6 mg/kg, ip pretreated 30 mins before formalin challenge assessed after 15 to 30 mins; format: functional; details: route intraperitoneal; outline: as §1
Mus musculus [10] = test: Antinociceptive activity against formalin-induced paw pain in Swiss mouse assessed as maximal inhibition at 30 mg/kg, ip pretreated 30 mins before formalin challenge assessed after 0 to 5 mins; format: functional; details: route intraperitoneal; outline: as §1
Mus musculus [11] = test: Antinociceptive activity against acetic acid-induced abdominal constrictions in Swiss mouse assessed as maximal inhibition at 200 mg/kg, po pretreated 30 mins before acetic acid challenge; format: functional; details: Abdomen; outline: as §3
Mus musculus [12] = test: Antinociceptive activity against formalin-induced paw pain in Swiss mouse assessed as maximal inhibition at 10 mg/kg, ip pretreated 30 mins before formalin challenge assessed after 0 to 5 mins; format: functional; details: route intraperitoneal; outline: as §1
Mus musculus [13] = test: Antinociceptive activity against formalin-induced paw pain in Swiss mouse assessed as maximal inhibition at 30 mg/kg, ip pretreated 30 mins before formalin challenge assessed after 15 to 30 mins; format: functional; details: route intraperitoneal; outline: as §1
Mus musculus [14] = test: Antinociceptive activity against glutamate-induced paw pain in ip dosed Swiss mouse pretreated 30 mins before glutamate challenge; format: functional; details: read-out: ID50 (the source's name); outline: as §4
Mus musculus [15] = test: Antinociceptive activity against glutamate-induced paw pain in Swiss mouse assessed as maximal inhibition at 10 mg/kg, ip pretreated 30 mins before glutamate challenge; format: functional; details: route intraperitoneal; outline: as §4
Mus musculus [16] = test: Antinociceptive activity against formalin-induced paw pain in Swiss mouse assessed as maximal inhibition at 10 mg/kg, ip pretreated 30 mins before formalin challenge assessed after 15 to 30 mins; format: functional; details: route intraperitoneal; outline: as §1
Mus musculus [17] = test: Antinociceptive activity against acetic acid-induced abdominal constrictions in Swiss mouse assessed as maximal inhibition at 100 mg/kg, po pretreated 30 mins before acetic acid challenge; format: functional; details: Abdomen; outline: as §3
Mus musculus [18] = test: Antinociceptive activity against heat-induced paw licking in Swiss mouse assessed as increase in licking latency period at 10 mg/kg, ip pretreated 30 mins before heat challenge by hot plate method; format: functional, organism-based; set-up: dose 10 mg/kg
Outline: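 Mice dosed ip (10 mg/kg), saline, or morphine sc, 30 min before placement on a plate held at 56 ± 1 °C. Latency to hind-paw licking, paw shaking or jumping recorded. Animals with baseline latency above 20 s excluded; cut-off 30 s. n = 6.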

Mus musculus [19] = test: Antinociceptive activity against acetic acid-induced abdominal constrictions in Swiss mouse at 60 mg/kg, ip pretreated 30 mins before acetic acid challenge; format: functional, organism-based; set-up: dose 60 mg/kg; details: Abdomen; outline: as §2

Row | Structure (SMILES) | inhibition in vivo at 10 mg/kg (Mus musculus [3]) [%] | Activity (Mus musculus [4]) | ED50 (Mus musculus [4]) [µmol/kg] | other results
1 | O=C(O)Cc1ccccc1Nc1c(Cl)cccc1Cl [DICLOFENAC] | – | – | – | ED50 (Mus musculus [1]): 34.5 µmol/kg; ED50 (Mus musculus [2]): > 94 µmol/kg
2 | Cc1ccc(/C=C/C(=O)c2ccc(NC(=O)Nc3ccc(Cl)cc3)cc2)cc1 | 42.8 | Dose-dependent effect | 39.7 | –
3 | O=C(/C=C/c1ccc(Cl)c(Cl)c1)c1ccc(NC(=S)Nc2ccc(Cl)cc2)cc1 | 97.5 | Dose-dependent effect | 6.15 | –
4 | Cc1c(N(C)CS(=O)(=O)O)c(=O)n(-c2ccccc2)n1C [DIPYRONE SODIUM] | 33 | – | 162 | ED50 (Mus musculus [1]): 264 µmol/kg; ED50 (Mus musculus [2]): 154 µmol/kg
5 | O=C(Nc1ccc(Cl)cc1)Nc1ccc(C(=O)/C=C/c2ccccc2)cc1 | 74.6 | Dose-dependent effect | 7.25 | –
6 | CC(=O)Nc1ccc(O)cc1 [ACETAMINOPHEN] | 38 | – | – | ED50 (Mus musculus [5]): 1140 µmol/kg; Activity (Mus musculus [6]): inactive; Activity (Mus musculus [2]): inactive
7 | COc1ccc(/C=C/C(=O)c2ccc(NC(=O)Nc3ccc(Cl)cc3)cc2)cc1 | 84.4 | Dose-dependent effect | 31.1 | –
8 | COc1ccc(/C=C/C(=O)c2ccc(NC(=S)Nc3ccc(Cl)cc3)cc2)cc1 | 92 | Dose-dependent effect | 10.4 | –
9 | Cc1ccc(/C=C/C(=O)c2ccc(NC(=S)Nc3ccc(Cl)cc3)cc2)cc1 | 75.3 | Dose-dependent effect | 13.1 | –
10 | O=C(Nc1ccc(Cl)cc1)Nc1ccc(C(=O)/C=C/c2ccc(Cl)cc2)cc1 | 51 | Dose-dependent effect | 45.4 | –
11 | CC(=O)Oc1ccccc1C(=O)O [ASPIRIN] | 35 | – | – | ED50 (Mus musculus [5]): 605 µmol/kg; Activity (Mus musculus [6]): inactive; Activity (Mus musculus [2]): inactive
12 | O=C(/C=C/c1ccc(Cl)cc1)c1ccc(NC(=S)Nc2ccc(Cl)cc2)cc1 | 100 | Dose-dependent effect | 7.59 | –
13 | O=C(/C=C/c1ccccc1)c1ccc(NC(=S)Nc2ccc(Cl)cc2)cc1 | 94.5 | Dose-dependent effect | 3.03 | inhibition in vivo at 50 mg/kg (Mus musculus [7]): 23.5%; inhibition in vivo at 30 mg/kg (Mus musculus [8]): 58.3%; ED50 (Mus musculus [5]): 378 µmol/kg; inhibition in vivo at 6 mg/kg (Mus musculus [9]): 51%; inhibition in vivo at 30 mg/kg (Mus musculus [10]): 53.9%; Activity (Mus musculus [1]): Dose-dependent effect; ED50 (Mus musculus [1]): 26.9 µmol/kg; inhibition in vivo at 200 mg/kg (Mus musculus [11]): 55%; inhibition in vivo at 10 mg/kg (Mus musculus [12]): 37.8%; Activity (Mus musculus [6]): inactive; Activity (Mus musculus [2]): Dose-dependent effect; ED50 (Mus musculus [2]): 69.3 µmol/kg; inhibition in vivo at 30 mg/kg (Mus musculus [13]): 78.7%; ED50 (Mus musculus [14]): 62.1 µmol/kg; inhibition in vivo at 10 mg/kg (Mus musculus [15]): 42.6%; inhibition in vivo at 10 mg/kg (Mus musculus [16]): 62.6%; inhibition in vivo at 100 mg/kg (Mus musculus [17]): 43.4%; Activity (Mus musculus [18]): inactive
14 | O=C(Nc1ccc(Cl)cc1)Nc1ccc(C(=O)/C=C/c2ccc(Cl)c(Cl)c2)cc1 | 21.6 | – | – | Activity (Mus musculus [19]): inactive
